The source of these data is publication PMC2151581 (The Journal of General Physiology, 2006).

Ends that are not written are not given here.

The test system of assay [1] is BK channels. The following applies: wild type and calcium bowl mutant channels; ref Zakharov et al., 2005; cited from earlier work.
The target in assay [2] is Drosophila Slowpoke calcium-dependent potassium channel (dSlo) (Drosophila melanogaster, UniProt Q03720). The experiment in a line: Inside-out patch recording of dSlo current with peptide on the cytoplasmic side. Format: cell-based. Put shortly:
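Inside-out patches came from CHO cells transfected with dSlo, in symmetrical 150 mM KCl, 0.5 mM HEDTA, 1 mM Mg²⁺, 10 mM HEPES pH 7.2, with 7 μM free Ca²⁺, at room temperature. Peptide was dissolved in the bath (cytoplasmic side). Patches were stepped from −80 to +140 mV; the mean current over the last 10 ms was normalized to the same patch before peptide. A Hill equation fit across concentrations gave IC50.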

Assay [3] concerns dSlo. The experiment in a line: Coimmunoprecipitation of Slobs with dSlo from CHO cell lysates, Western blot. Format: binding, Drosophila. The following applies: cotransfected CHO cells, anti-Slob immunoprecipitation. In outline:
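Slobs were cotransfected with the channel into CHO cells (Ham's F-12, 10% FBS, penicillin/streptomycin) using Lipofectamine 2000. Lysis was 1 d later in Tris-HCl pH 7.5/NaCl/KCl/NaF/1% CHAPS buffer with DTT and protease inhibitors. The 16,000 g supernatant was incubated with anti-Slob for 2 h at 4°C, then protein A/G agarose overnight at 4°C, with four PBS washes. SDS-PAGE, nitrocellulose, anti-dSlo 1 h at RT, HRP anti-rabbit, ECL. Controls were blank vector and nontransfected cells.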
A general note: In western blotting, separated proteins are transferred to a membrane and probed.

Assay [4] relates to dSloD5N5 (calcium bowl mutant of dSlo). Format: cell-based, Drosophila. In outline: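 CHO cells were cotransfected 1:1 (molar) with dSloD5N5 and Slob57 or truncation mutants using Lipofectamine 2000. Whole-cell recording was done 1 d later at room temperature with 2–4 MΩ pipettes, in symmetrical 150 mM KCl, 0.5 mM HEDTA, 2 mM MgCl₂, 10 mM HEPES pH 7.2, with 110 or 300 μM free Ca²⁺ in the pipette. Holding was −80 mV, then −120 mV afterward. 350-ms pulses were used for inactivation; 100-ms pulses gave G–V from peak tail currents and V1/2. Mean ± SEM, ANOVA/Bonferroni.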

Drosophila Slowpoke calcium-dependent potassium channel (dSlo), sequence (Q03720 whole entry): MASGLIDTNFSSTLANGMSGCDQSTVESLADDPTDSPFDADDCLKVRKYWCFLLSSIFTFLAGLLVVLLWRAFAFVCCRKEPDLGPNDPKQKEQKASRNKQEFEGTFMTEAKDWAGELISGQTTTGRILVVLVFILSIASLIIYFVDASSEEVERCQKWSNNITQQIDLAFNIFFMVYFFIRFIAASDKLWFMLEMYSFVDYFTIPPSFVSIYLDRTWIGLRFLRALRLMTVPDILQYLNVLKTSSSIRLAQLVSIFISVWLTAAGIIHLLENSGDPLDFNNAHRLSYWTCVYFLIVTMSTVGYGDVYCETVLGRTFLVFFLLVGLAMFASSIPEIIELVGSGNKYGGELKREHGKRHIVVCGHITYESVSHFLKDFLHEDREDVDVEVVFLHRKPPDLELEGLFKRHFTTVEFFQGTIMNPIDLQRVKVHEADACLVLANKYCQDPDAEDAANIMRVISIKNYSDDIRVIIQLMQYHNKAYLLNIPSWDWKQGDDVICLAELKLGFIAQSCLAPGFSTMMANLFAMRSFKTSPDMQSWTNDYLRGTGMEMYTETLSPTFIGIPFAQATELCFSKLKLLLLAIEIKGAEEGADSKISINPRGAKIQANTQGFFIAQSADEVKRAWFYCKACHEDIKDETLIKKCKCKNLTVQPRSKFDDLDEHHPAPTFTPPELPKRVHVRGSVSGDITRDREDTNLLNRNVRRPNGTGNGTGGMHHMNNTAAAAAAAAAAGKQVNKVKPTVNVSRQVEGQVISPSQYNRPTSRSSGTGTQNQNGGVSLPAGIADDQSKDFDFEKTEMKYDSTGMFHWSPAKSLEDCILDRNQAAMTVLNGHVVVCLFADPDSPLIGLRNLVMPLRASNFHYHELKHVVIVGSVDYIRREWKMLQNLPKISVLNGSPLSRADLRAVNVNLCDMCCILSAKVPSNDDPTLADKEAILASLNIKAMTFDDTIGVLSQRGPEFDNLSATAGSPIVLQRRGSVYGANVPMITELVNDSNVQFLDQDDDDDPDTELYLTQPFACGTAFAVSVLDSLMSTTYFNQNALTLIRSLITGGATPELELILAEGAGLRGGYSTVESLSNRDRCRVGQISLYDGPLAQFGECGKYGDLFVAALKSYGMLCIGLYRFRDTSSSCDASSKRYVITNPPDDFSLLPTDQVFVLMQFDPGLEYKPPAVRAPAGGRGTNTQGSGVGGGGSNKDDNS

Turning to `CC(=O)c1c(O)c(C)c(O)c(Cc2c(O)c3c(c(C(=O)/C=C/c4ccccc4)c2O)OC(C)(C)C=C3)c1O` [mallotoxin], in assay [1], the “Ca2+ dependence of the modulation of BK channels” value is reported as “independent of Ca^2+ binding”. One may read the IC50 as the concentration at which inhibition is half-maximal. Broadly, the Kd is the concentration at which binding is half-saturated. As for MFKFNK [MFKFNK], in assay [2], the IC50 amounted to 31 µM and the Kd worked out at 162 µM.

B1: Slob57ΔN15: amino-terminal 15 residue–truncated Slob57 (deletion of residues 2–16) (protein)
chain: MNSAVTGHDPFVRPPVPEKKVRNIMKKLHKANGLKRSNSAIEFDVSALTAANRRQIYSSNRSASSEQDNSDLSEHSEKSPLVSARLDNLARLFFSKSMPAETGSRDTIDSVLTTRPNIKYQYSALDSGNGIVERSPRERAQREKALNATQEWIQGANGRYEVIAHLDEIGSRHGKNWFLVTDASVRTDRLQTLLPLPPDCVAFEDLPPNECAREILMELLGSLHHPYIYPVLDLGFLRNSSYNYACLVTPFNSRGSLKDLIYKAQWNEPWARKYTRKPNGLPVSQVQRLGRQILEALLFLKERGFPLHGHLHSGNVILQNGAARLSGLENGLLGLSSRINAVMWSRSVTEIENVDIVCFGHLLYEMCTGQELTTPKPSMRVLEMELQHYPQIGQTRKQILEILGLIFEPPSGVCPSVEDLVLCDLFRSIDLRELRGPCFSTIKPSLSRSTLNLLQAVKKRQCASLGHSLSEANSPCTPPSTPHDRRTGVLPAPYEVFRMY
Turning to B1, the “binding to dSlo (coimmunoprecipitation)” value in assay [3] is “still bind to dSlo”.

B2: Slob57: ion channel auxiliary protein that binds to and modulates the Drosophila Slowpoke channel (dSlo) (protein)
chain: MFKFNKAAQQQRIDNRNSAVTGHDPFVRPPVPEKKVRNIMKKLHKANGLKRSNSAIEFDVSALTAANRRQIYSSNRSASSEQDNSDLSEHSEKSPLVSARLDNLARLFFSKSMPAETGSRDTIDSVLTTRPNIKYQYSALDSGNGIVERSPRERAQREKALNATQEWIQGANGRYEVIAHLDEIGSRHGKNWFLVTDASVRTDRLQTLLPLPPDCVAFEDLPPNECAREILMELLGSLHHPYIYPVLDLGFLRNSSYNYACLVTPFNSRGSLKDLIYKAQWNEPWARKYTRKPNGLPVSQVQRLGRQILEALLFLKERGFPLHGHLHSGNVILQNGAARLSGLENGLLGLSSRINAVMWSRSVTEIENVDIVCFGHLLYEMCTGQELTTPKPSMRVLEMELQHYPQIGQTRKQILEILGLIFEPPSGVCPSVEDLVLCDLFRSIDLRELRGPCFSTIKPSLSRSTLNLLQAVKKRQCASLGHSLSEANSPCTPPSTPHDRRTGVLPAPYEVFRMY
Consider B2, for which the “shift of the conductance–voltage relationship of dSloD5N5” value in assay [4] (100-ms test pulse, 110 μM free Ca2+) is recorded as “does not rightward shift”. Further, in assay [4] (100-ms test pulse, 300 μM free Ca2+), the “modulation of V1/2 of dSloD5N5” value is “not modulated”. For the same molecule, the “inactivation of dSloD5N5” value in assay [4] (coexpression in CHO cells, whole cell, 110 μM free Ca2+, 350-ms test pulse) is reported as “causes dSloD5N5 inactivation”.

B3: Slob57ΔN5: amino-terminal five residue–truncated Slob57 (deletion of residues 2–6) (protein)
chain: MAAQQQRIDNRNSAVTGHDPFVRPPVPEKKVRNIMKKLHKANGLKRSNSAIEFDVSALTAANRRQIYSSNRSASSEQDNSDLSEHSEKSPLVSARLDNLARLFFSKSMPAETGSRDTIDSVLTTRPNIKYQYSALDSGNGIVERSPRERAQREKALNATQEWIQGANGRYEVIAHLDEIGSRHGKNWFLVTDASVRTDRLQTLLPLPPDCVAFEDLPPNECAREILMELLGSLHHPYIYPVLDLGFLRNSSYNYACLVTPFNSRGSLKDLIYKAQWNEPWARKYTRKPNGLPVSQVQRLGRQILEALLFLKERGFPLHGHLHSGNVILQNGAARLSGLENGLLGLSSRINAVMWSRSVTEIENVDIVCFGHLLYEMCTGQELTTPKPSMRVLEMELQHYPQIGQTRKQILEILGLIFEPPSGVCPSVEDLVLCDLFRSIDLRELRGPCFSTIKPSLSRSTLNLLQAVKKRQCASLGHSLSEANSPCTPPSTPHDRRTGVLPAPYEVFRMY
In the case of B3, the “binding to dSlo (coimmunoprecipitation)” value in assay [3] is “still bind to dSlo”.
